These results are taken from ChEMBL document CHEMBL1129274, “Synthesis and growth inhibitory properties of glycosides of 1-O-hexadecyl-2-O-methyl-sn-glycerol, analogs of the antitumor ether lipid ET-18-OCH3 (edelfosine)” (1996).

Common to all, as to format: functional
The test system of test [1] is L1210. The experiment in a line: Inhibitor activity against L1210/vmdr (transfected with a plasmid containing mdr1) cell line with varying concentration of the drug for 72 hrs. The note with it: Mus musculus, L1210, 72 h. In short, it runs like this: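 L1210 leukemia transfected with human mdr1 (pHaMDR1/A), grown in RPMI 1640 with 10% FBS plus 0.06 µg/mL colchicine; colchicine removed one week before assay. Exposed 72 h to a range of drug concentrations (ethanol stocks). Sulforhodamine B staining after in situ fixation. GI50 is the concentration giving 50% growth inhibition, from six wells over two plates.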

The test system of test [2] is MCF7. The experiment in a line: Inhibitor activity against MCF-7/Adr (Human colon carcinoma)cell line with varying concentration of the drug for 72 hrs. To be noted: MCF7, 72 h, in the assay text read “Human breast carcinoma” for “Human colon carcinoma”. In short, it runs like this:
(§1)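 Cells exposed 72 h to a range of drug concentrations; drug stocks prepared in ethanol. Growth read by in situ fixation and sulforhodamine B protein staining. GI50 is the concentration giving 50% growth inhibition. Each experiment's value comes from three wells on each of two separate plates (six wells); reported as mean ± SD over n experiments.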

Test [3] deals with L1210. The experiment in a line: Inhibitor activity against L1210 (murine leukemia )cell line with varying concentration of the drug for 72 hrs. The note with it: Mus musculus, L1210, 72 h. The method in brief:
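Murine L1210 leukemia cells grown in RPMI 1640 with 10% FBS. Exposed 72 h to a range of drug concentrations; drug stocks in ethanol. Growth read by in situ fixation and sulforhodamine B staining. GI50 is the concentration giving 50% growth inhibition. Each value comes from six wells over two plates; reported as mean ± SD.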

Another test relates to A549. The experiment in a line: Inhibitor activity against A549 (Human lung carcinoma)cell line with varying concentration of the drug for 72 hrs. The note with it: A549, 72 h. The method in brief: as §1
Test [4] has as its system MCF7. In words: Inhibitor activity against MCF-7(Human breast carcinoma)cell line with varying concentration of the drug for 72 hrs. To be noted: MCF7, 72 h. In short, it runs like this: as §1
Another test concerns HT-29. In words: Inhibitor activity against HT-29 (Human colon carcinoma)cell line with varying concentration of the drug for 72 hrs. The note with it: HT-29, 72 h. In short, it runs like this:
as §1

In test [5] the test system is P388. In words: Inhibitor activity against P388 (murine leukemia )cell line with varying concentration of the drug for 72 hrs. The note with it: Mus musculus, P388, 72 h. The method in brief: as §1
For test [6], the system named is Lewis lung carcinoma cell line. In words: Inhibitor activity against Lewis lung (murine lung carcinoma)cell line with varying concentration of the drug for 72 hrs. The note with it: Mus musculus. The method in brief:
as §1

Test [7] deals with P388. In words: Inhibitor activity against P388/Adr (murine leukemia )cell line with varying concentration of the drug for 72 hrs. The note with it: Mus musculus, P388, 72 h. In short, it runs like this: as §1

Molecules are shown by their SMILES.

Consider `CCCCCCCCCCCCCCCCOC[C@H](CO[C@H]1O[C@@H](CO)[C@@H](O)[C@H](O)[C@H]1OC)OC`, for which the GI50 in the test with L1210 [1] came out at 16.5 µM; in the test with MCF7 [2], 18.6 µM; in the test with L1210 [3], 15.5 µM; with A549, 15.6 µM; in the test with MCF7 [4], 18.2 µM; with HT-29, 20 µM.

For the compound `CCCCCCCCCCCCCCCCOC[C@H](CO[C@@H]1C[C@@H](O)[C@H](O)[C@H](CO)O1)OC`, the GI50 was found to be 26.9 µM in the test with L1210 [1]; 24.4 µM with MCF7 [2]; 18.8 µM with L1210 [3]; 19.7 µM in the test on A549; 24.4 µM in the test with MCF7 [4]; 29.6 µM in the test on HT-29.

Take `CCCCCCCCCCCCCCCCOC[C@H](CO[C@@H]1O[C@@H](CO)[C@@H](O)[C@H](O)[C@@H]1OC)OC`: the GI50 amounted to 21.8 µM in the test with MCF7 [2]; 18.1 µM in the test with P388 [5]; 26 µM in [6]; 29.3 µM in the test on P388 [7]; 18.3 µM with A549; 23.1 µM in the test on MCF7 [4].

Take `CCCCCCCCCCCCCCCCOC[C@H](CO[C@H]1C[C@@H](O)[C@H](O)[C@H](CO)O1)OC`: the GI50 is 7.09 µM with L1210 [1]; 12.8 µM with MCF7 [2]; 12.7 µM with P388 [5]; 11.1 µM in [6]; 10.2 µM in the test on P388 [7]; 7.02 µM in the test with L1210 [3]. Besides, the GI50 in the test with A549 amounted to 9.9 µM; with MCF7 [4] it was 6.93 µM; in the test on HT-29, 7.59 µM.

For the compound `CCCCCCCCCCCCCCCCOC[C@H](CO[C@@H]1O[C@@H](CO)[C@@H](O)[C@H](O)[C@@H]1O)OC`, the GI50 in the test on L1210 [1] came out at 18.9 µM; in the test on MCF7 [2] it was 23.3 µM; in the test with L1210 [3], 16.2 µM; in the test with A549, 18.1 µM; in the test with MCF7 [4], 21.7 µM; in the test with HT-29, 23.2 µM.

With `CCCCCCCCCCCCCCCCCCOC[C@H](COP(=O)([O-])OCC[N+](C)(C)C)OC` [(R)-EDELFOSINE], the GI50 is 11 µM with L1210 [1]; 30.4 µM with MCF7 [2]; 4.33 µM in the test on P388 [5]; 30.2 µM in test [6]; 6.39 µM in the test on P388 [7]; 3.32 µM in the test with L1210 [3]. Besides, the GI50 came out at 5.05 µM in the test with A549, 9.66 µM with MCF7 [4] and 2.2 µM in the test with HT-29.

In general, GI50 refers to the concentration that inhibits growth by half. A high value points to lower sensitivity of the cells.
